In ChEMBL document CHEMBL2380254, “Optimization of tocotrienols as antiproliferative and antimigratory leads” (Eur J Med Chem, 2013):

Assays:
MDA-MB-231 = assay: Growth inhibition of human MDA-MB-231 cells assessed as cell growth at 10 uM after 48 hrs by sulforhodamine B assay; format: functional; settings: MDA-MB-231, 48 h, read-out: Activity
Method in brief: (§1)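 Single-dose NCI-60 screen: adherent cells in RPMI 1640 with 5% FBS were exposed to 10 µM for 48 h at 37 °C after a 24 h preincubation. They were fixed in situ with cold TCA (10% final), stained with 0.4% SRB in 1% acetic acid, solubilized in 10 mM Tris base, and read at 515 nm. Percent growth was taken relative to time-zero and control plates.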

U-251 = assay: Growth inhibition of human U251 cells assessed as cell growth at 10 uM after 48 hrs by sulforhodamine B assay; format: functional; settings: U-251, 48 h, read-out: Activity
Method in brief: (§2)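 Single-dose NCI-60 test at 10 µM. Cells were grown in RPMI 1640 with 5% FBS and 2 mM L-glutamine, preincubated 24 h, with T0 plates TCA-fixed. Exposure was 48 h at 37 °C, 5% CO2. Cells were fixed with cold TCA (final 10%, 4 °C, 60 min), stained with SRB and read at 515 nm. Percent growth was taken relative to T0 and untreated control; negative values denote cell kill.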

OVCAR-8 = assay: Growth inhibition of human OVCAR8 cells assessed as cell growth at 10 uM after 48 hrs by sulforhodamine B assay; format: functional; settings: OVCAR-8, 48 h, read-out: Activity; method in brief: as §1
RXF 393 = assay: Growth inhibition of human RXF393 cells assessed as cell growth at 10 uM after 48 hrs by sulforhodamine B assay; format: functional; settings: RXF 393, 48 h, read-out: Activity; method in brief: as §1
[1] = Antiproliferative activity against mouse +SA cells by MTT assay; format: functional, cell-based; settings: +SA cell
Method in brief: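 Mouse +SA mammary epithelial cells in serum-free DMEM/F12 with BSA, transferrin, insulin and EGF. Compounds from DMSO stock conjugated to BSA (overnight, 37 °C); 0–40 µM, final DMSO <0.1%. MTT 0.42 mg/mL for 4 h at 37 °C, isopropanol solubilization, OD 570 nm. Cell number from a standard curve; IC50 by non-linear regression.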

DU-145 = assay: Growth inhibition of human DU145 cells assessed as cell growth at 10 uM after 48 hrs by sulforhodamine B assay; format: functional; settings: DU-145, 48 h, read-out: Activity
Method in brief: (§3)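 NCI-60 single-dose screen at 10 µM: cells in RPMI 1640 with 5% FBS, preincubated 24 h, then exposed 48 h at 37 °C. TCA fixation (16% final for suspension cells), SRB staining, absorbance 515 nm. Percent growth relative to time-zero and untreated control plates; negative values indicate cell kill.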

CAKI-1 = assay: Growth inhibition of human CAKI-1 cells assessed as cell growth at 10 uM after 48 hrs by sulforhodamine B assay; format: functional; settings: CAKI-1, 48 h, read-out: Activity; method in brief: as §3
HCT-116 [2] = assay: Growth inhibition of human HCT116 cells assessed as cell growth at 10 uM after 48 hrs by sulforhodamine B assay; format: functional; settings: HCT-116, 48 h, read-out: Activity; method in brief: as §3
SW-620 = assay: Growth inhibition of human SW620 cells assessed as cell growth at 10 uM after 48 hrs by sulforhodamine B assay; format: functional; settings: SW-620, 48 h, read-out: Activity; method in brief: as §2
T47D = assay: Growth inhibition of human T47D cells assessed as cell growth at 10 uM after 48 hrs by sulforhodamine B assay; format: functional; settings: read-out: Activity; method in brief: as §2
OVCAR-4 = assay: Growth inhibition of human OVCAR4 cells assessed as cell growth at 10 uM after 48 hrs by sulforhodamine B assay; format: functional; settings: OVCAR-4, 48 h, read-out: Activity; method in brief: as §1
[3] = Growth inhibition of human NCI-ADR-RES cells after 48 hrs by sulforhodamine B assay; format: functional
Method in brief: (§4)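 NCI-60 panel cells grown in RPMI 1640 with 5% FBS and 2 mM L-glutamine, seeded at 5000–40,000 cells/well and preincubated 24 h. Five 10-fold dilutions (0.001–100 µM) from DMSO stocks were added for 48 h at 37 °C. Adherent cells were fixed with cold TCA (10% final) for 60 min at 4 °C, stained with 0.4% SRB, and read at 515 nm. GI50 was set where 100×(T−T0)/(C−T0)=50.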

[4] = Growth inhibition of human Hs 578T cells after 48 hrs by sulforhodamine B assay; format: functional
Method in brief: (§5)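 NCI-60 screen: cells in RPMI 1640 with 5% FBS and 2 mM glutamine, 5000–40,000 cells/well, preincubated 24 h. Five concentrations (10-fold dilutions; 100 to 0.001 µM) applied for 48 h at 37 °C. TCA fixation, SRB stain, absorbance at 515 nm. Time-zero plates included; GI50 where 100×(T−T0)/(C−T0)=50.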

SK-MEL-2 = assay: Growth inhibition of human SK-MEL-2 cells after 48 hrs by sulforhodamine B assay; format: functional; settings: SK-MEL-2, 48 h; method in brief: as §4
COLO 205 = assay: Growth inhibition of human COLO205 cells after 48 hrs by sulforhodamine B assay; format: functional; settings: COLO 205, 48 h; method in brief: as §5
HCT-116 [5] = assay: Growth inhibition of human HCT116 cells after 48 hrs by sulforhodamine B assay; format: functional; settings: HCT-116, 48 h; method in brief: as §5
HT-29 = assay: Growth inhibition of human HT-29 cells after 48 hrs by sulforhodamine B assay; format: functional; settings: HT-29, 48 h; method in brief: as §5
SK-OV-3 = assay: Growth inhibition of human SKOV3 cells after 48 hrs by sulforhodamine B assay; format: functional; settings: SK-OV-3, 48 h
Method in brief: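 NCI-60 five-dose screen. Cells were grown in RPMI 1640 with 5% FBS and 2 mM L-glutamine, plated at 5000–40,000 cells/well and incubated 24 h before dosing, with T0 plates TCA-fixed. DMSO stocks were diluted to doses of […] and exposed 48 h at 37 °C, 5% CO2. Cells were fixed with cold TCA (final 10%, 60 min, 4 °C), stained with 0.4% SRB in 1% acetic acid for 10 min, solubilized in 10 mM trizma base and read at 515 nm. GI50 is where 100×(T−T0)/(C−T0)=50.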

HOP-92 = assay: Growth inhibition of human HOP92 cells after 48 hrs by sulforhodamine B assay; format: functional; settings: HOP-92, 48 h; method in brief: as §5
SF-268 = assay: Growth inhibition of human SF268 cells after 48 hrs by sulforhodamine B assay; format: functional; settings: SF-268, 48 h; method in brief: as §4
MOLT-4 = assay: Growth inhibition of human MOLT4 cells after 48 hrs by sulforhodamine B assay; format: functional; settings: MOLT-4, 48 h
Method in brief: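 NCI-60 suspension lines in RPMI 1640 with 5% FBS and 2 mM L-glutamine, preincubated 24 h. A five-concentration 10-fold series (0.001–100 µM) was given for 48 h at 37 °C. Settled cells were fixed with 80% TCA (16% final), stained with SRB, and read at 515 nm. GI50 was taken where 100×(T−T0)/(C−T0)=50, with T0 plates fixed at drug addition.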

SF-295 = assay: Growth inhibition of human SF295 cells after 48 hrs by sulforhodamine B assay; format: functional; settings: SF-295, 48 h; method in brief: as §4
CCRF-CEM = assay: Growth inhibition of human CCRF-CEM cells after 48 hrs by sulforhodamine B assay; format: functional; method in brief: as §5

SMILES	growth at 10 µM (MDA-MB-231) [%]	growth at 10 µM (U-251) [%]	growth at 10 µM (OVCAR-8) [%]	growth at 10 µM (RXF 393) [%]	IC50 [1] [nM]	growth at 10 µM (DU-145) [%]	growth at 10 µM (CAKI-1) [%]	growth at 10 µM (HCT-116 [2]) [%]	growth at 10 µM (SW-620) [%]	growth at 10 µM (T47D) [%]	growth at 10 µM (OVCAR-4) [%]	other results
CC(C)=CCC/C(C)=C/CC/C(C)=C/CC[C@]1(C)CCc2c3c(c(C)c(C)c2O1)OCN(CCCCCCCCCCO)C3	112	78.7	89.7	83.1	4400	67	78.9	78.4	105	85.2	105	–
COc1ccc(CCN2COc3c(C)c(C)c4c(c3C2)CC[C@@](C)(CC/C=C(\C)CC/C=C(\C)CCC=C(C)C)O4)cc1OC	96.1	88.4	101	–	1800	111	88.5	91.9	101	98	98.4	–
CC(C)=CCC/C(C)=C/CC/C(C)=C/CC[C@]1(C)CCc2cc(O)c(C)c(C)c2O1 [GAMMA-TOCOTRIENOL]	108	102	112	84.1	–	99.7	89.5	109	110	82.5	102	–
CC(C)=CCC/C(C)=C/CC/C(C)=C/CC[C@]1(C)CCc2c3c(cc(C)c2O1)OCN(C1CCN(Cc2ccccc2)CC1)C3	18.2	-66.6	-85.8	–	800	65.3	75.3	-81.9	100	89.3	59	GI50 [3]: 2560 nM; GI50 [4]: 1510 nM; GI50 (SK-MEL-2): 2300 nM; GI50 (COLO 205): 2000 nM; GI50 (HCT-116 [5]): 576 nM; GI50 (HT-29): 1840 nM; GI50 (SK-OV-3): 1930 nM; GI50 (HOP-92): 269 nM; GI50 (SF-268): 1670 nM; GI50 (MOLT-4): 237 nM; GI50 (SF-295): 1880 nM; GI50 (CCRF-CEM): 308 nM
CC(C)=CCC/C(C)=C/CC/C(C)=C/CC[C@]1(C)CCc2c3c(c(C)c(C)c2O1)OCN(CCCCCO)C3	55	58.6	69	–	1700	99.6	70	36.1	-18.6	94.4	93.1	GI50 [3]: 5890 nM; GI50 [4]: 7260 nM; GI50 (SK-MEL-2): 7470 nM; GI50 (COLO 205): 3390 nM; GI50 (HCT-116 [5]): 5250 nM; GI50 (HT-29): 3740 nM; GI50 (SK-OV-3): 6850 nM; GI50 (HOP-92): 5420 nM; GI50 (SF-268): 7130 nM; GI50 (MOLT-4): 5870 nM; GI50 (SF-295): 6120 nM; GI50 (CCRF-CEM): 7830 nM
CC(C)=CCC/C(C)=C/CC/C(C)=C/CC[C@]1(C)CCc2c(CNCCc3ccc(O)cc3)c(O)c(C)c(C)c2O1	89.5	93	84.8	–	2300	111	86.1	61.4	101	99.1	91	–
COc1ccc(CCN2COc3cc(C)c4c(c3C2)CC[C@@](C)(CC/C=C(\C)CC/C=C(\C)CCC=C(C)C)O4)cc1OC	13.2	-71.3	-70.7	–	870	-4.93	79.8	-84	-98.1	31.2	40.1	GI50 [3]: 2020 nM; GI50 [4]: 2300 nM; GI50 (SK-MEL-2): 2630 nM; GI50 (COLO 205): 1790 nM; GI50 (HCT-116 [5]): 1760 nM; GI50 (HT-29): 1850 nM; GI50 (SK-OV-3): 1900 nM; GI50 (HOP-92): 1550 nM; GI50 (SF-268): 2130 nM; GI50 (MOLT-4): 2320 nM; GI50 (SF-295): 2010 nM; GI50 (CCRF-CEM): 3320 nM
CC(C)=CCC/C(C)=C/CC/C(C)=C/CC[C@]1(C)CCc2c3c(c(C)c(C)c2O1)OCN(CCc1ccc(O)cc1)C3	68.5	81.8	42.1	–	1500	107	84.2	37.7	48.4	93.7	81.4	–
CC(C)=CCC/C(C)=C/CC/C(C)=C/CC[C@]1(C)CCc2c3c(cc(C)c2O1)OCN(CCCCCCCCCCCCO)C3	99.8	59.1	11.7	34.4	2000	85.4	78.3	51.6	95.2	78.5	77.5	–
CC(C)=CCC/C(C)=C/CC/C(C)=C/CC[C@]1(C)CCc2c3c(cc(C)c2O1)OCN(CCCCCCCCCCO)C3	119	74	74.6	52.6	3600	100	77.9	65.6	104	86.1	92.1	–
COc1ccc(CCNCc2c(O)c(C)c(C)c3c2CC[C@@](C)(CC/C=C(\C)CC/C=C(\C)CCC=C(C)C)O3)cc1OC	78.6	83.7	66.8	–	1700	110	86.6	47.1	47.2	83.2	84	–
CC(C)=CCC/C(C)=C/CC/C(C)=C/CC[C@]1(C)CCc2c3c(c(C)c(C)c2O1)OCN(CCCCCCCCCCCCO)C3	119	90.3	100	92.5	> 5000	109	96.2	102	109	95.8	107	–
